Laboratory results as given in ChEMBL document CHEMBL1649563, “Nukacin ISK-1, a bacteriostatic lantibiotic” (2009).
≈ marks a conversion by molar mass, not a printed value. Calls of active or inactive are those of the source. The rule behind the calls is not given here.

Key:
Bacillus subtilis [1] = assay: Antibacterial activity against Bacillus subtilis JCM 1465 assessed as single arrangement of initial stage of septal orientation by microscopy; type: functional, organism-based
Summary of the method: (§1)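 B. subtilis JCM 1465T treated at 10× MIC for 90 min against an untreated control, then prepared for transmission electron microscopy. Longitudinal and cross sections examined.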

Bacillus subtilis [2] = assay: Antibacterial activity against Bacillus subtilis JCM 1465 assessed as decrease in bacterial cell wall thickness by microscopy; type: functional, organism-based; summary of the method: as §1
Bacillus subtilis [3] = assay: Antibacterial activity against Bacillus subtilis JCM 1465; type: functional
Summary of the method: (§2)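 Spot-on-lawn method against each indicator strain, giving MIC. Activity determined at least twice per lantibiotic.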

Micrococcus luteus = assay: Antibacterial activity against Micrococcus luteus IFO 12708; type: functional; summary of the method: as §2
Listeria innocua = assay: Antibacterial activity against Listeria innocua ATCC 33090; type: functional; summary of the method: as §2
Lactococcus lactis = assay: Antibacterial activity against Lactococcus lactis ATCC 19435; type: functional; summary of the method: as §2
Enterococcus faecalis = assay: Antibacterial activity against Enterococcus faecalis TUA 1344L; type: functional; summary of the method: as §2
Lactobacillus sakei [4] = assay: Antibacterial activity against Lactobacillus sakei JCM 1157; type: functional; conditions: Latilactobacillus sakei; summary of the method: as §2
Staphylococcus carnosus = assay: Antibacterial activity against Staphylococcus carnosus TM300; type: functional; summary of the method: as §2
Lactobacillus sakei [5] = assay: Bacteriostatic against Lactobacillus sakei JCM 1157 assessed as decrease in cell viability after 24 hrs by turbidity assay; type: functional; conditions: Latilactobacillus sakei
Lactobacillus sakei [6] = assay: Bacteriostatic against Lactobacillus sakei JCM 1157 assessed as lysis of cell after 24 hrs by spectrophotometry; type: functional; conditions: Latilactobacillus sakei
Bacillus subtilis [7] = assay: Antibacterial activity against Bacillus subtilis JCM 1465 assessed as dissipation of membrane potential by fluorescence assay; type: functional, organism-based
Bacillus subtilis [8] = assay: Antibacterial activity against Bacillus subtilis JCM 1465 assessed as induction of pore formation-associated efflux of ATP by fluorescence assay; type: functional, organism-based
Summary of the method: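 ATP efflux from B. subtilis JCM 1465T cells treated with lantibiotic at 10× MIC, detected with a Lucifer-HS ATP detection kit. Run twice, representative data shown.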

Bacillus subtilis [9] = assay: Antibacterial activity against Bacillus subtilis JCM 1465 assessed as induction of pore formation-associated efflux of K+ ion by fluorescence assay; type: functional, organism-based
Summary of the method: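 K+ efflux from B. subtilis JCM 1465T cells exposed to lantibiotic at 10× MIC, measured with potassium-binding benzofuran isophthalate-AM (PBFI). Expressed relative to total K+ released after adding 1 μM nisin (100%). Run twice.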

Bacillus subtilis [10] = assay: Antibacterial activity against Bacillus subtilis JCM 1465 assessed as detachment of plasma membrane from cell wall by microscopy; type: functional, organism-based; summary of the method: as §1
[11] = system: Lactiplantibacillus plantarum; assay: Antibacterial activity against Lactobacillus plantarum ATCC 14617; type: functional; conditions: ATCC 14917, in the assay text read “ATCC 14917” for “ATCC 14617”; summary of the method: as §2
Cell membrane = assay: Binding affinity to cell membrane of Bacillus subtilis JCM 1465 assessed as dissipation of nisin A-induced membrane potential

Row | SMILES | Activity (Bacillus subtilis [1]) | Activity (Bacillus subtilis [2]) | MIC (Bacillus subtilis [3]) | MIC (Micrococcus luteus) | MIC (Listeria innocua) | MIC (Lactococcus lactis) | MIC (Enterococcus faecalis) | MIC (Lactobacillus sakei [4]) | MIC (Staphylococcus carnosus) | Activity (Lactobacillus sakei [5]) | Activity (Lactobacillus sakei [6]) | Activity (Bacillus subtilis [7]) | Activity (Bacillus subtilis [8]) | Activity (Bacillus subtilis [9]) | Activity (Bacillus subtilis [10]) | MIC [11] | Activity (Cell membrane)
1 | C/C=C1\NC(=O)[C@H](Cc2ccccc2)NC(=O)[C@H](C(C)C)NC(=O)[C@H](Cc2ccccc2)NC(=O)[C@H](CCC(N)=O)NC(=O)[C@H](Cc2ccccc2)NC(=O)[C@@H]2CSC[C@@H](C(=O)N[C@@H](CO)C(=O)O)NC(=O)[C@H](CSC[C@@H]3NC(=O)[C@H](C(C)C)NC(=O)[C@@H](NC(=O)[C@@H]4CCCN4C(=O)[C@@H](NC(=O)[C@@H](NC(=O)CNC(=O)[C@H](CO)NC(=O)[C@H](CCCCN)NC(=O)[C@H](CCCCN)NC(=O)[C@@H](N)CCCCN)C(C)C)[C@@H](C)CC)[C@H](C)SC[C@H](NC(=O)[C@H](CC(=O)O)NC(=O)[C@H](Cc4cnc[nH]4)NC3=O)C(=O)N[C@@H](Cc3cnc[nH]3)C(=O)N[C@@H](CCSC)C(=O)N[C@@H](CC(N)=O)C(=O)N2)NC1=O | Active | Active | 0.26 µM (≈ 0.769 µg/mL) | 2.08 µM (≈ 6.16 µg/mL) | 16.6 µM (≈ 49.2 µg/mL) | 0.52 µM (≈ 1.54 µg/mL) | 4.16 µM (≈ 12.3 µg/mL) | 0.26 µM (≈ 0.769 µg/mL) | 0.26 µM (≈ 0.769 µg/mL) | Active | Active | inactive | inactive | inactive | – | – | –
2 | C=C(NC(=O)[C@@H](NC(=O)[C@H](Cc1cnc[nH]1)NC(=O)[C@@H](NC(=O)[C@H](CO)NC(=O)[C@@H]1CSC(C)[C@@H]2NC(=O)[C@H](C)NC(=O)[C@@H](NC(=O)N(CCCCN)C(=O)[C@H](CCCCN)NC(=O)[C@@H](CCSC)NC(=O)[C@H](CC(N)=O)NC(=O)[C@@H]3CSC(C)[C@H](NC(=O)[C@H](CCCCN)NC(=O)[C@@H]4CSC(C)[C@H](NC(=O)[C@@H]5CSC[C@H](NC(=O)/C(=C/C)NC(=O)[C@@H](N)[C@@H](C)CC)C(=O)N[C@@H](CC(C)C)C(=O)NC(=C)C(=O)N[C@@H](CC(C)C)C(=O)N5)C(=O)N5CCC[C@H]5C(=O)NCC(=O)N4)C(=O)NCC(=O)N[C@@H](C)C(=O)N[C@@H](CC(C)C)C(=O)N[C@H](CCSC)C(=O)NCC(=O)N3)C(C)SC[C@H](NC2=O)C(=O)N[C@@H](Cc2cnc[nH]2)C(=O)N1)[C@@H](C)CC)C(C)C)C(=O)N[C@@H](CCCCN)C(=O)O (stereo partly specified) | – | – | 0.008 µM (≈ 0.0277 µg/mL) | 0.032 µM (≈ 0.111 µg/mL) | 0.065 µM (≈ 0.225 µg/mL) | 0.065 µM (≈ 0.225 µg/mL) | 0.26 µM (≈ 0.902 µg/mL) | 0.008 µM (≈ 0.0277 µg/mL) | 0.016 µM (≈ 0.0555 µg/mL) | – | – | – | Active | Active | Active | 1.04 µM (≈ 3.61 µg/mL) | Active
